ChEMBL document CHEMBL4706595, “1,3-Oxazine-2-one derived dual-targeted molecules against replicating and non-replicating forms of Mycobacterium tuberculosis” (Eur J Med Chem, 2020)
≈ marks a conversion by molar mass, not a printed value.

Columns and labels:
[1] = tested on: Mycobacterium tuberculosis; test: Antimycobacterial activity against rifampicin-resistant Mycobacterium tuberculosis H37Rv ATCC 35838 assessed as inhibition of bacterial growth by agar plate dilution method; format: functional
Summary of the method: (§1)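 MIC determined by agar plate dilution method; isoniazid and rifampin run as references.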

[2] = tested on: Mycobacterium tuberculosis; test: Antimycobacterial activity against isoniazid-resistant Mycobacterium tuberculosis H37Rv ATCC 35822 assessed as inhibition of bacterial growth by agar plate dilution method; format: functional; summary of the method: as §1

| Structure (SMILES) | MIC [1] [µg/mL] | MIC [2] [µg/mL] |
| --- | --- | --- |
| CC(C)=CCC/C(C)=C/COc1ccc(C(=O)OCCCOc2cccc(Nc3nc4ccccc4c(=O)o3)c2)cc1 | 2.6 (≈ 4.57 µM) | 4.4 (≈ 7.74 µM) |
| CC(C)=CCC/C(C)=C/CC/C(C)=C/COc1ccc(C(=O)OCCCOc2cccc(Nc3nc4ccccc4c(=O)o3)c2)cc1 | 1.8 (≈ 2.83 µM) | 2.3 (≈ 3.61 µM) |
| NNC(=O)c1ccncc1 [ISONIAZID] | 0.25 (≈ 1.82 µM) | > 8 |
| CO[C@H]1/C=C/O[C@@]2(C)Oc3c(C)c(O)c4c(O)c(c(/C=N/N5CCN(C)CC5)c(O)c4c3C2=O)NC(=O)/C(C)=C\C=C\[C@H](C)[C@H](O)[C@@H](C)[C@@H](O)[C@@H](C)[C@H](OC(C)=O)[C@@H]1C [RIFAMPIN] | > 2 | 0.03 (≈ 0.0365 µM) |
